Measurements reported in ChEMBL document CHEMBL1142890, “Structure-antibacterial activity of arylcarbonyl- and arylsulfonyl-piperazine 5-triazolylmethyl oxazolidinones” (2007).
Values after ≈ are worked out from the molar mass of the structure shown.

Tests used:
[1] = system: Staphylococcus aureus; assay: Antimicrobial activity against Staphylococcus aureus ATCC 25922 in presence of 50% human plasma […]; assay type: functional; settings: ATCC 25923, Plasma, in the assay text read “ATCC 25923” for “ATCC 25922”
Procedure, shortened: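 S. aureus ATCC 25923 tested in Mueller–Hinton broth supplemented with 50% human plasma. Test compounds dissolved in 20% water in DMSO. Inoculum 10⁷ CFU/ml, incubated 35 °C for 18 h. MIC was the lowest concentration completely inhibiting growth.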

[2] = system: Staphylococcus aureus; assay: Antimicrobial activity against methicillin-susceptible Staphylococcus aureus by agar dilution method; assay type: functional
Procedure, shortened: (§1)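 Agar dilution per CLSI on Mueller-Hinton agar, test agents at 0.12 to 8 µg/ml; test compounds dissolved in 20% water in DMSO, linezolid in 40% water in ethanol, vancomycin in water. Clinical isolates inoculated at final 10^7 CFU/ml, incubated 35 °C for 18 h. MIC = lowest concentration completely inhibiting growth; reported as range across isolates.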

[3] = system: Staphylococcus aureus; assay: Antimicrobial activity against methicillin-resistant Staphylococcus aureus by agar dilution method; assay type: functional; procedure, shortened: as §1
[4] = system: Staphylococcus; assay: Antimicrobial activity against methicillin-susceptible coagulase-negative staphylococcus by agar dilution method; assay type: functional; procedure, shortened: as §1
[5] = system: Streptococcus pneumoniae; assay: Antimicrobial activity against Streptococcus pneumoniae by agar dilution method; assay type: functional
Procedure, shortened: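 Agar dilution per CLSI on Mueller–Hinton agar holding drug dilutions from 0.12 to 8 µg/ml. Staphylococci and enterococci tested on plain MH agar, S. pneumoniae on MH agar with 5% sheep blood. Test compounds dissolved in 20% water in DMSO. Inoculum 10⁷ CFU/ml, incubated 35 °C for 18 h. MIC was the lowest concentration giving complete growth inhibition.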

[6] = system: Enterococcus; assay: Antimicrobial activity against vancomycin-sensitive Enterococcus by agar dilution method; assay type: functional; procedure, shortened: as §1
[7] = system: Enterococcus; assay: Antimicrobial activity against vancomycin-resistant Enterococcus by agar dilution method; assay type: functional; procedure, shortened: as §1
[8] = system: Haemophilus influenzae; assay: Antimicrobial activity against Haemophilus influenzae; assay type: functional
[9] = system: Moraxella catarrhalis; assay: Antimicrobial activity against Moraxella catarrhalis; assay type: functional
[10] = system: Escherichia coli; assay: Antimicrobial activity against Escherichia coli ATCC 25922; assay type: functional
[11] = system: Staphylococcus; assay: Antimicrobial activity against methicillin-resistant coagulase-negative Staphylococcus by agar dilution method; assay type: functional; procedure, shortened: as §1
[12] = system: Staphylococcus aureus; assay: Antimicrobial activity against Staphylococcus aureus ATCC 25923 by agar dilution method

Row | SMILES | MIC [1] [µg/mL] | MIC [2] [µg/mL] | MIC [3] [µg/mL] | MIC [4] [µg/mL] | MIC [5] [µg/mL] | MIC [6] [µg/mL] | MIC [7] [µg/mL] | MIC [8] [µg/mL] | MIC [9] [µg/mL] | MIC [10] [µg/mL] | MIC [11] [µg/mL] | MIC [12] [µg/mL]
1 | O=C(c1cccnc1)N1CCN(c2ccc(N3C[C@H](Cn4ccnn4)OC3=O)cc2F)CC1 | 4 | 0.5 (≈ 1.11 µM) | 0.5 (≈ 1.11 µM) | 0.5 (≈ 1.11 µM) | 0.5 (≈ 1.11 µM) | 1 (≈ 2.22 µM) | 0.5 (≈ 1.11 µM) | ≥ 8 | ≥ 8 | ≥ 8 | 0.5 (≈ 1.11 µM) | 1 (≈ 2.22 µM)
2 | O=C(c1ccncc1)N1CCN(c2ccc(N3C[C@H](Cn4ccnn4)OC3=O)cc2F)CC1 | 8 | 0.5 (≈ 1.11 µM) | 0.5 (≈ 1.11 µM) | 0.25 (≈ 0.554 µM) | 1 (≈ 2.22 µM) | 1 (≈ 2.22 µM) | 0.5 (≈ 1.11 µM) | ≥ 8 | ≥ 8 | ≥ 8 | 0.5 (≈ 1.11 µM) | 1 (≈ 2.22 µM)
3 | O=C(c1cccnc1Cl)N1CCN(c2ccc(N3C[C@H](Cn4ccnn4)OC3=O)cc2F)CC1 | 4 | 0.5 (≈ 1.03 µM) | 0.5 (≈ 1.03 µM) | 0.5 (≈ 1.03 µM) | 1 (≈ 2.06 µM) | 1 (≈ 2.06 µM) | 1 (≈ 2.06 µM) | ≥ 8 | ≥ 8 | ≥ 8 | 0.5 (≈ 1.03 µM) | 2 (≈ 4.12 µM)
4 | O=C(c1cccs1)N1CCN(c2ccc(N3C[C@H](Cn4ccnn4)OC3=O)cc2F)CC1 | 4 | 0.5 (≈ 1.1 µM) | 0.5 (≈ 1.1 µM) | 0.25 (≈ 0.548 µM) | 0.25 (≈ 0.548 µM) | 0.5 (≈ 1.1 µM) | 0.5 (≈ 1.1 µM) | ≥ 8 | ≥ 8 | ≥ 8 | 0.25 (≈ 0.548 µM) | 0.5 (≈ 1.1 µM)
5 | O=C(C(=O)N1CCN(c2ccc(N3C[C@H](Cn4ccnn4)OC3=O)cc2F)CC1)c1cccs1 | 2 | 0.25 (≈ 0.516 µM) | 0.25 (≈ 0.516 µM) | 0.25 (≈ 0.516 µM) | 0.25 (≈ 0.516 µM) | 0.5 (≈ 1.03 µM) | 0.25 (≈ 0.516 µM) | ≥ 8 | ≥ 8 | ≥ 8 | 0.25 (≈ 0.516 µM) | 0.5 (≈ 1.03 µM)
6 | O=C1O[C@@H](Cn2ccnn2)CN1c1ccc(N2CCOCC2)c(F)c1 | 1 | 0.5 (≈ 1.44 µM) | 0.5 (≈ 1.44 µM) | 0.5 (≈ 1.44 µM) | 0.5 (≈ 1.44 µM) | 0.5 (≈ 1.44 µM) | 1 (≈ 2.88 µM) | ≥ 8 | ≥ 8 | ≥ 8 | 0.5 (≈ 1.44 µM) | 1 (≈ 2.88 µM)
7 | Cc1cccc(S(=O)(=O)N2CCN(c3ccc(N4C[C@H](Cn5ccnn5)OC4=O)cc3F)CC2)c1 | > 8 | 4 (≈ 7.99 µM) | 2 (≈ 4 µM) | 2 (≈ 4 µM) | 2 (≈ 4 µM) | > 8 | – | ≥ 8 | ≥ 8 | ≥ 8 | 2 (≈ 4 µM) | > 8
8 | Cc1ccc(S(=O)(=O)N2CCN(c3ccc(N4C[C@H](Cn5ccnn5)OC4=O)cc3F)CC2)cc1 | > 8 | > 8 | – | > 8 | 2 (≈ 4 µM) | > 8 | – | ≥ 8 | ≥ 8 | ≥ 8 | – | > 8
9 | O=C(c1ccccc1)N1CCN(c2ccc(N3C[C@H](Cn4ccnn4)OC3=O)cc2F)CC1 | 1 | 0.25 (≈ 0.555 µM) | 0.25 (≈ 0.555 µM) | 0.25 (≈ 0.555 µM) | 1 (≈ 2.22 µM) | 0.25 (≈ 0.555 µM) | 0.25 (≈ 0.555 µM) | ≥ 8 | ≥ 8 | ≥ 8 | 0.25 (≈ 0.555 µM) | 1 (≈ 2.22 µM)
10 | Cc1cccc(C(=O)N2CCN(c3ccc(N4C[C@H](Cn5ccnn5)OC4=O)cc3F)CC2)c1 | 8 | 0.25 (≈ 0.538 µM) | 0.25 (≈ 0.538 µM) | 0.25 (≈ 0.538 µM) | 1 (≈ 2.15 µM) | 0.5 (≈ 1.08 µM) | 0.5 (≈ 1.08 µM) | ≥ 8 | ≥ 8 | ≥ 8 | 0.25 (≈ 0.538 µM) | 0.5 (≈ 1.08 µM)
11 | Cc1ccc(C(=O)N2CCN(c3ccc(N4C[C@H](Cn5ccnn5)OC4=O)cc3F)CC2)cc1 | 8 | 0.5 (≈ 1.08 µM) | 0.5 (≈ 1.08 µM) | 0.5 (≈ 1.08 µM) | 2 (≈ 4.31 µM) | 1 (≈ 2.15 µM) | 0.5 (≈ 1.08 µM) | ≥ 8 | ≥ 8 | ≥ 8 | 0.5 (≈ 1.08 µM) | 1 (≈ 2.15 µM)
12 | COc1cccc(C(=O)N2CCN(c3ccc(N4C[C@H](Cn5ccnn5)OC4=O)cc3F)CC2)c1 | 4 | 0.25 (≈ 0.52 µM) | 0.25 (≈ 0.52 µM) | 0.25 (≈ 0.52 µM) | 0.25 (≈ 0.52 µM) | 0.5 (≈ 1.04 µM) | 0.5 (≈ 1.04 µM) | ≥ 8 | ≥ 8 | ≥ 8 | 0.25 (≈ 0.52 µM) | 2 (≈ 4.16 µM)
13 | COc1ccc(C(=O)N2CCN(c3ccc(N4C[C@H](Cn5ccnn5)OC4=O)cc3F)CC2)cc1 | 8 | 1 (≈ 2.08 µM) | 0.5 (≈ 1.04 µM) | 0.5 (≈ 1.04 µM) | 0.5 (≈ 1.04 µM) | 1 (≈ 2.08 µM) | 1 (≈ 2.08 µM) | ≥ 8 | ≥ 8 | ≥ 8 | 1 (≈ 2.08 µM) | 2 (≈ 4.16 µM)
14 | O=C(/C=C/c1ccccc1)N1CCN(c2ccc(N3C[C@H](Cn4ccnn4)OC3=O)cc2F)CC1 | > 8 | 0.25 (≈ 0.525 µM) | 0.25 (≈ 0.525 µM) | 0.25 (≈ 0.525 µM) | 1 (≈ 2.1 µM) | 0.5 (≈ 1.05 µM) | 0.25 (≈ 0.525 µM) | ≥ 8 | ≥ 8 | ≥ 8 | 0.25 (≈ 0.525 µM) | 0.5 (≈ 1.05 µM)
15 | COc1ccccc1C(=O)N1CCN(c2ccc(N3C[C@H](Cn4ccnn4)OC3=O)cc2F)CC1 | 4 | 0.5 (≈ 1.04 µM) | 1 (≈ 2.08 µM) | 0.25 (≈ 0.52 µM) | 1 (≈ 2.08 µM) | 1 (≈ 2.08 µM) | 1 (≈ 2.08 µM) | ≥ 8 | ≥ 8 | ≥ 8 | 0.25 (≈ 0.52 µM) | 1 (≈ 2.08 µM)
16 | O=C(/C=C/c1ccccc1Cl)N1CCN(c2ccc(N3C[C@H](Cn4ccnn4)OC3=O)cc2F)CC1 | > 8 | 0.25 (≈ 0.489 µM) | 0.25 (≈ 0.489 µM) | 0.25 (≈ 0.489 µM) | 4 (≈ 7.83 µM) | 0.5 (≈ 0.979 µM) | 0.25 (≈ 0.489 µM) | ≥ 8 | ≥ 8 | ≥ 8 | 0.25 (≈ 0.489 µM) | 0.5 (≈ 0.979 µM)
17 | O=C(c1ccco1)N1CCN(c2ccc(N3C[C@H](Cn4ccnn4)OC3=O)cc2F)CC1 | 4 | 0.5 (≈ 1.14 µM) | 0.5 (≈ 1.14 µM) | 0.25 (≈ 0.568 µM) | 0.25 (≈ 0.568 µM) | 0.5 (≈ 1.14 µM) | 0.5 (≈ 1.14 µM) | ≥ 8 | ≥ 8 | ≥ 8 | 0.25 (≈ 0.568 µM) | 1 (≈ 2.27 µM)
18 | CC(=O)NC[C@H]1CN(c2ccc(N3CCOCC3)c(F)c2)C(=O)O1 [LINEZOLID] | – | 1 (≈ 2.96 µM) | 0.5 (≈ 1.48 µM) | 0.25 (≈ 0.741 µM) | – | 0.5 (≈ 1.48 µM) | 2 (≈ 5.93 µM) | ≥ 8 | ≥ 8 | ≥ 8 | 1 (≈ 2.96 µM) | –
19 | CN[C@H](CC(C)C)C(=O)N[C@H]1C(=O)N[C@@H](CC(N)=O)C(=O)N[C@H]2C(=O)N[C@H]3C(=O)N[C@H](C(=O)N[C@H](C(=O)O)c4cc(O)cc(O)c4-c4cc3ccc4O)[C@H](O)c3ccc(c(Cl)c3)Oc3cc2cc(c3O[C@@H]2O[C@H](CO)[C@@H](O)[C@H](O)[C@H]2O[C@H]2C[C@](C)(N)[C@H](O)[C@H](C)O2)Oc2ccc(cc2Cl)[C@H]1O [VANCOMYCIN] | – | – | – | 1 (≈ 0.69 µM) | 0.5 (≈ 0.345 µM) | 0.25 (≈ 0.173 µM) | > 64 | ≥ 8 | ≥ 8 | ≥ 8 | 1 (≈ 0.69 µM) | –
